From ChEMBL document CHEMBL4261600 (Eur J Med Chem, 2018) come the findings set out here.

Series [1] has as its system Epidermal growth factor receptor (Homo sapiens), P00533 [G719C]. In words: Binding affinity to human partial length EGFR G719C mutant (R669 to V1011 residues) expressed in bacterial expression system assessed as remaining unbound target protein level at 1000 nM by Kinomescan method relative to control. An outline of the steps: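 KINOMEscan competition-binding profiling across the panel of 468 kinases and mutants, with inhibitor tested at 1 μM. Binding is expressed as percent of control, with DMSO as the reference control.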

Series [2] concerns the target Angiopoietin-1 receptor (Homo sapiens) (UniProt Q02763). Description: Binding affinity to wild-type human partial length TIE2 (N804 to T1112 residues) expressed in bacterial expression system assessed as remaining unbound target protein level at 1000 nM by Kinomescan method relative to control.
Series [3] has as its target Protein kinase C theta type (Homo sapiens) (UniProt Q04759). Description: Binding affinity to wild-type human partial length PRKCQ (L350 to S706 residues) expressed in bacterial expression system assessed as remaining unbound target protein level at 1000 nM by Kinomescan method relative to control.
The target of series [4] is Receptor-interacting serine/threonine-protein kinase 1 (Homo sapiens) (UniProt Q13546). In words: Binding affinity to wild-type human partial length RIPK1 (M1 to K305 residues) expressed in bacterial expression system assessed as remaining unbound target protein level at 1000 nM by Kinomescan method relative to control.
Chain of Receptor-interacting serine/threonine-protein kinase 1 (Homo sapiens) (Q13546 whole entry, the tested form may be a part): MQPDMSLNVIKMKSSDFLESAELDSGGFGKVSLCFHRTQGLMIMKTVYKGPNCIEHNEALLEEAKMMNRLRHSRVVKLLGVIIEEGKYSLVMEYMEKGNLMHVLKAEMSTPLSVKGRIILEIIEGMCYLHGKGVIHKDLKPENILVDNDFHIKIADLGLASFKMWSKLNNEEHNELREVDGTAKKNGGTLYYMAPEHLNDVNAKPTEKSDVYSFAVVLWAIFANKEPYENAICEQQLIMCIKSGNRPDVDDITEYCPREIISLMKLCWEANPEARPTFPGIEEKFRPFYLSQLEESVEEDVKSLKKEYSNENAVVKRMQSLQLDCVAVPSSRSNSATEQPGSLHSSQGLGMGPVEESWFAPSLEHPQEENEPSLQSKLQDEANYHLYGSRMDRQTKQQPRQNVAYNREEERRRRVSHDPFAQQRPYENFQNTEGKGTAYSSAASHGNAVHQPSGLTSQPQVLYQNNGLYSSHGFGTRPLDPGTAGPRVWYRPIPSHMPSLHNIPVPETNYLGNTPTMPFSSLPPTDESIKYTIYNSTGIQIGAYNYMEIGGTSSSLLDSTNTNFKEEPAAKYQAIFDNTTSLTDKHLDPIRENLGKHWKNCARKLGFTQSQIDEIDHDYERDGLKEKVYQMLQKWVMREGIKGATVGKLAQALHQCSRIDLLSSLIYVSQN
The nature of series [5]: Apparent volume of distribution in Sprague-Dawley rat at 3 mg/kg, iv by LC-MS/MS analysis. The class given is ADME, organism-based. Conditions: in vivo, read-out: Vz. In short, it runs like this: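 Non-compartmental PK. Male SD rats 190-210 g, mice and beagle dogs acclimatized one week, fasted 12 h with water, split into iv and po groups (mice 48, rats 6, dogs 6). iv 3/3/2 mg/kg (mice/rats/dogs); po 10/20/10 mg/kg; vehicle DMSO in 5% glucose water. Blood at 2 or 5 to 720 min; plasma protein-precipitated with methanol, caffeine internal standard, LC-MS/MS.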

For series [6], the target named is Tyrosine-protein kinase ABL2 (Homo sapiens) (UniProt P42684). Description: Binding affinity to wild-type human ABL2 (A248 to G542 residues) expressed in bacterial expression system assessed as remaining unbound target protein level at 1000 nM by Kinomescan method relative to control. An outline of the steps:
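KINOMEscan competitive binding profile at 1 μM inhibitor. Remaining target binding reported as percent of DMSO control.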

Series [7] addresses Serine/threonine-protein kinase MRCK gamma (Homo sapiens) (UniProt Q6DT37). In words: Binding affinity to wild-type human partial length DMPK2 (S46 to S408 residues) expressed in bacterial expression system assessed as remaining unbound target protein level at 1000 nM by Kinomescan method relative to control.
Series [8] is described as follows: MRT (0 to t) in beagle dog at 10 mg/kg, po by LC-MS/MS analysis. The class given is ADME, organism-based, Canis lupus familiaris. The following applies: in vivo.
The target in series [9] is Inhibitor of nuclear factor kappa-B kinase subunit epsilon (Homo sapiens) (UniProt Q14164). In words: Binding affinity to wild-type human full length IKK-epsilon (M1 to V716 residues) expressed in mammalian expression system assessed as remaining unbound target protein level at 1000 nM by Kinomescan method relative to control. An outline of the steps: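 KINOMEscan competition binding profile across a panel of 468 kinases and mutants, with the inhibitor tested at a single concentration of 1 μM. Binding is reported as percent of control, meaning signal relative to a DMSO control.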
Chain of Inhibitor of nuclear factor kappa-B kinase subunit epsilon (Homo sapiens) (Q14164 whole entry, the tested form may be a part): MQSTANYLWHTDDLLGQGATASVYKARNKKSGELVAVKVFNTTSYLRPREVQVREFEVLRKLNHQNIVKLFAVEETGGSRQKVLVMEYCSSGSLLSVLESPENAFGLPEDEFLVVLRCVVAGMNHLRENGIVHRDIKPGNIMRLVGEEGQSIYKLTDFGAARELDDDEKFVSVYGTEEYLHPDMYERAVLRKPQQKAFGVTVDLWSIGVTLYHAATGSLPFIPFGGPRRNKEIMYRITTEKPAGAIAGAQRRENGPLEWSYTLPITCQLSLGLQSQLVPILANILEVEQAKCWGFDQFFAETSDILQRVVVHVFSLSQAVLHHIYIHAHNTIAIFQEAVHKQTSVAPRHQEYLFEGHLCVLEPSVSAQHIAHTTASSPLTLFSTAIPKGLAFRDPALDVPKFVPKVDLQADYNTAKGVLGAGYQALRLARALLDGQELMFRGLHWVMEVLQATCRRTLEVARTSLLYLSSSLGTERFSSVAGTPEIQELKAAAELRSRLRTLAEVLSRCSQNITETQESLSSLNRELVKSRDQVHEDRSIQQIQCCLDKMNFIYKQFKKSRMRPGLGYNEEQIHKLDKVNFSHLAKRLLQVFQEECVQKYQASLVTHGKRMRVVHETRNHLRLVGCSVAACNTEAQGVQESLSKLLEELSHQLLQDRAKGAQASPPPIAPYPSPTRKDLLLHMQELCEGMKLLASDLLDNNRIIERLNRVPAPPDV

In series [10] the target is Transient receptor potential cation channel subfamily M member 6 (Homo sapiens) (UniProt Q9BX84). In words: Binding affinity to wild-type human partial length TRPM6 (Q1723 to I1998 residues) expressed in mammalian expression system assessed as remaining unbound target protein level at 1000 nM by Kinomescan method relative to control.
Series [11] can be described thus: MRT (0 to infinity) in mouse at 10 mg/kg, po by LC-MS/MS analysis. It is filed as ADME, organism-based. The following applies: in vivo.
The target in series [12] is Serine/threonine-protein kinase LATS1 (Homo sapiens) (UniProt O95835). In words: Binding affinity to wild-type human partial length LATS1 (Q678 to V1130 residues) expressed in bacterial expression system assessed as remaining unbound target protein level at 1000 nM by Kinomescan method relative to control.
In series [13] the target is Vascular endothelial growth factor receptor 3 (Homo sapiens) (UniProt P35916). Description: Binding affinity to wild-type human partial length FLT4 (E821 to E1196 residues) expressed in bacterial expression system assessed as remaining unbound target protein level at 1000 nM by Kinomescan method relative to control.
Chain of Vascular endothelial growth factor receptor 3 (Homo sapiens) (P35916 whole entry, the tested form may be a part): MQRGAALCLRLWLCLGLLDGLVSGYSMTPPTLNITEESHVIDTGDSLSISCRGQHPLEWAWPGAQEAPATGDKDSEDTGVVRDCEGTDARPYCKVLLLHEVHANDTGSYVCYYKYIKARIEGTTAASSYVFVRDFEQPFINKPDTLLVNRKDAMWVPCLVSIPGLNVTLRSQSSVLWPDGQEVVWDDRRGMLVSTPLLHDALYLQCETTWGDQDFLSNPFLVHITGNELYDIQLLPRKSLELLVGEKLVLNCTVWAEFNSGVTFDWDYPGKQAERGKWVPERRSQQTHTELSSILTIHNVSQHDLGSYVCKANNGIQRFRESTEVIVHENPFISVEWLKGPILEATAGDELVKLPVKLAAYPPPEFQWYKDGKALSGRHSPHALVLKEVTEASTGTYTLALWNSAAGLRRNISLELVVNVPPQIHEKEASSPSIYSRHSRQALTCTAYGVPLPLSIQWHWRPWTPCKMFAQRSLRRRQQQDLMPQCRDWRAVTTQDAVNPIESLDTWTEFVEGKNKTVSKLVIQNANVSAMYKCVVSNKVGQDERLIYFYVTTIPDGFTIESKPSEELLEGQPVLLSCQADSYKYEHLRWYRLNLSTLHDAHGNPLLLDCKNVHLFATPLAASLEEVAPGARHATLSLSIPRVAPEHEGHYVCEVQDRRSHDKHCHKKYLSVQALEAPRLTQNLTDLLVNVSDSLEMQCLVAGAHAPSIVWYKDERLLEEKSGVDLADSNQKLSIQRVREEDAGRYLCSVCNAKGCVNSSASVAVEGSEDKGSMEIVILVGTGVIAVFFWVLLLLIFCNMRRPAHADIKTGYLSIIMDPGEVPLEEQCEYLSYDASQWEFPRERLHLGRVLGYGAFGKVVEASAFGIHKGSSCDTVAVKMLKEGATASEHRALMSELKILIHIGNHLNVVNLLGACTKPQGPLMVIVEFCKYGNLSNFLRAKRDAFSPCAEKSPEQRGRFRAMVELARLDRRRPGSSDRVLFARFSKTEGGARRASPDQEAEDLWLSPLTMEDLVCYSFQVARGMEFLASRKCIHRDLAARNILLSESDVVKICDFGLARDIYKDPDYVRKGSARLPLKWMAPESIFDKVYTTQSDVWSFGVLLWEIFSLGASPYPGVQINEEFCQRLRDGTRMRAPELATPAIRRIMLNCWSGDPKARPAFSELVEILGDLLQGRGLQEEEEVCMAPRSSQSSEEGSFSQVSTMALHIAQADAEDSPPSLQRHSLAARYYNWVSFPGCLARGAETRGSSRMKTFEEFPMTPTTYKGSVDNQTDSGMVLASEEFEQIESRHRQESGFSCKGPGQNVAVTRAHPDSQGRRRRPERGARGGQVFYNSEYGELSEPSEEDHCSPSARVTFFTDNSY
The target of series [14] is Cyclin-dependent kinase 7 (Homo sapiens) (UniProt P50613). Description: Inhibition of CDK7 in human MEC1 cells assessed as decrease in RNA polymerase 2 phosphorylation at Ser 5 residues up to 3 uM after 2 hrs by immunoblotting analysis. It is filed as cell-based.
The target of series [15] is Cyclin-dependent kinase-like 1 (Homo sapiens) (UniProt Q00532). In words: Binding affinity to wild-type human full length CDKL1 (M1 to I358 residues) expressed in mammalian expression system assessed as remaining unbound target protein level at 1000 nM by Kinomescan method relative to control. In short, it runs like this: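 Single-point competition binding screen across a panel of 468 kinases and mutants, with the inhibitor at 1 μM. Binding is read out as percent of a DMSO control, and targets below 1 percent control were classed as strong binders.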

The target of series [16] is Ribosomal protein S6 kinase beta-1 (Homo sapiens) (UniProt P23443). In words: Binding affinity to wild-type human partial length S6K1 (M1 to S421 residues) expressed in mammalian expression system assessed as remaining unbound target protein level at 1000 nM by Kinomescan method relative to control.
Chain of Ribosomal protein S6 kinase beta-1 (Homo sapiens) (P23443 whole entry, looked up, the tested form may be a part): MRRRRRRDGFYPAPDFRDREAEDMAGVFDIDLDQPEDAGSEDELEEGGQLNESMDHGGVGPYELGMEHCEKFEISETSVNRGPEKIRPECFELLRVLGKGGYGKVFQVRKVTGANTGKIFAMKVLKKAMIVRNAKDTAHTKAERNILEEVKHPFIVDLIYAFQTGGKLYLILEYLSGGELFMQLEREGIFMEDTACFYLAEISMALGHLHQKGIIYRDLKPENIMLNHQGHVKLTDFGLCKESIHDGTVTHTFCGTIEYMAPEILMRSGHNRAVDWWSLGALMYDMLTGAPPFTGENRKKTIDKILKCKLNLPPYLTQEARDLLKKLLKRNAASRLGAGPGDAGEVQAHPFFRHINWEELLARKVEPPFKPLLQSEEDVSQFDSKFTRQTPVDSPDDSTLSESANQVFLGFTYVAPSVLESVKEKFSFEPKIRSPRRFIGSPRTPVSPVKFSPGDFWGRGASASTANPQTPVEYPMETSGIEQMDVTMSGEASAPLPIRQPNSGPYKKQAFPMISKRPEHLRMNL
In series [17] the target is Tyrosine-protein kinase Blk (Homo sapiens) (UniProt P51451). Description: Binding affinity to wild-type human partial length BLK (G211 to L503 residues) expressed in bacterial expression system assessed as remaining unbound target protein level at 1000 nM by Kinomescan method relative to control. In short, it runs like this:
(§1)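 Profiled in a KINOMEscan binding panel with the inhibitor at a single concentration of 1 μM. Binding to each kinase was read out as percent of control, relative to a DMSO control. Strong binders were defined as those with a percent control value below 1.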

Series [18] has as its target Serine/threonine-protein kinase 32B (Homo sapiens) (UniProt Q9NY57). Description: Binding affinity to wild-type human full length YANK2 (M1 to S414 residues) expressed in bacterial expression system assessed as remaining unbound target protein level at 1000 nM by Kinomescan method relative to control. In short, it runs like this:
as §1

For series [19], the target named is Homeodomain-interacting protein kinase 3 (Homo sapiens) (UniProt Q9H422). In words: Binding affinity to wild-type human partial length HIPK3 (M153 to N562 residues) expressed in mammalian expression system assessed as remaining unbound target protein level at 1000 nM by Kinomescan method relative to control. An outline of the steps:
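KINOMEscan binding panel of 468 kinases/mutants. Inhibitor was tested at a single concentration of 1 μM. Binding is reported as percent of control, defined relative to a DMSO control.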

A short description of series [20]: Half life in Sprague-Dawley rat at 20 mg/kg, po by LC-MS/MS analysis. The class given is ADME, organism-based. Conditions: in vivo.

As a reminder, the MRT last is a mean duration of stay, worked out from the concentration-time curve. A word on the MRT inf: it is the average time that molecules of a dose stay in the body. The term half-life denotes the time in which the quantity being followed falls by half. The low end stands for fast loss, the high end for slow loss.

The structures appear in SMILES notation. Calls of active or inactive are those of the source.

Chain of Serine/threonine-protein kinase MRCK gamma (Homo sapiens) (Q6DT37 whole entry, the tested form may be a part): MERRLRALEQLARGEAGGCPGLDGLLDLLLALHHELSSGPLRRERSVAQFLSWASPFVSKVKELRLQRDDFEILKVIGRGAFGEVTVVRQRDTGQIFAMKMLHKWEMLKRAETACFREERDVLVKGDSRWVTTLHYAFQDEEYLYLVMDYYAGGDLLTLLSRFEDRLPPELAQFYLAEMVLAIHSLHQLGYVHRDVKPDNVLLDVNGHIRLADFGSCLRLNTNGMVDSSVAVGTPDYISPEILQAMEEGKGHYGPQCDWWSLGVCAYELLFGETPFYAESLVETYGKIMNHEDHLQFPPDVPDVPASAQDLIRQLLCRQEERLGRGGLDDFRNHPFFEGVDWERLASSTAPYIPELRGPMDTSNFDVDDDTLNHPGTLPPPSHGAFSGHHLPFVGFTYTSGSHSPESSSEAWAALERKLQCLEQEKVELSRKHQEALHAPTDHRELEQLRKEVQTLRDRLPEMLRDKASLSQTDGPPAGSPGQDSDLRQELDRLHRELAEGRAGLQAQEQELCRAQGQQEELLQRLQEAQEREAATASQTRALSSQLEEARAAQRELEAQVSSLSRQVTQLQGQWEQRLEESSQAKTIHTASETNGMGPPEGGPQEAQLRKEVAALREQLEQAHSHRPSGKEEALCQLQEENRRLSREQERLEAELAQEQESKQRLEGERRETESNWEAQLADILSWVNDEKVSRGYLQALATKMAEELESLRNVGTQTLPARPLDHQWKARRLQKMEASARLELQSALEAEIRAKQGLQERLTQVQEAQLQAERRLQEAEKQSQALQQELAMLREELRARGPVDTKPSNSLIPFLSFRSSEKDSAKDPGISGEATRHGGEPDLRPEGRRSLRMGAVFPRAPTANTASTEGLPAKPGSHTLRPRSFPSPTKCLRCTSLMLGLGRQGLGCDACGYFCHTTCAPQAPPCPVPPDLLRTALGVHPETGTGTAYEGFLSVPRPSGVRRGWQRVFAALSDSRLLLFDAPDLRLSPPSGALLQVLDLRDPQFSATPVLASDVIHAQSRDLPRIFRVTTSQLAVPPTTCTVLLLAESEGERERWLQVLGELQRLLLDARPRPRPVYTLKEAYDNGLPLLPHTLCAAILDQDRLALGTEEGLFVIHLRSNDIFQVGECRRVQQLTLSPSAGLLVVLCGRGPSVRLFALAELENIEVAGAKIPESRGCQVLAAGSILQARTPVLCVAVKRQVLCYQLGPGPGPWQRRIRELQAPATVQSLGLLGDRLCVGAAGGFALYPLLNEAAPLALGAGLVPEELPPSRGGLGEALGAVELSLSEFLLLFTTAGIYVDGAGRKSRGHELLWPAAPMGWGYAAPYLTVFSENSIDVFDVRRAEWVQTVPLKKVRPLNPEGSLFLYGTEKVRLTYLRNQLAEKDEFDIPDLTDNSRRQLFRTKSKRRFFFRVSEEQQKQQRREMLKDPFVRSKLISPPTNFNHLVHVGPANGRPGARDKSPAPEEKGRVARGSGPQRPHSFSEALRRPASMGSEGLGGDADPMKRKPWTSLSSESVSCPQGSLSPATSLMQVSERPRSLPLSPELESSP

In the case of `COCCN[C@H]1CC[C@H](Nc2cc(-c3csc(NCC4(C#N)CCOCC4)n3)c(Cl)cn2)CC1`, the Activity in series [1] came out at 98%; in series [2] it was 89%; in series [3], 100%; in series [4], 79%; in [6] it was 77%; in series [7], 92%. Moreover, the Activity in series [9] is 99%; in series [10], 89%; in [12], 96%; in [13] it was 88%; in series [15] it was 96%; in series [16] it was 95%. Moreover, the values for the Activity in series [17], in series [18] and in series [19] were 97%, 100% and 86%, respectively. Moreover, the Vd in series [5] was 44.5 L/kg. The MRT last in series [8] is 3.59 h. For the same compound, in series [11], the mean residence time (MRT inf) is 3.48 h. For the same compound, in series [14], the inhibition result is “inactive”. In series [20], this compound showed a half-life of 3.37 h.
